Measurements as given in article PMC4643417 (Leukemia & lymphoma, 2015).

Assays:
[1] = system: patients with previously untreated CLL; parameters: species or system human; settings: in vivo
[2] = Navitoclax plasma pharmacokinetics; assay type: in vivo, human; settings: for AUC / Cmax / Tmax: human, plasma, po
[3] = system: patients with relapsed/refractory CLL; settings: phase 1 study, single-agent navitoclax; cited from earlier work
[4] = system: patients with previously untreated CLL; test: Phase 2 randomized three-arm trial: investigator-assessed best response; assay type: in vivo, human
Outline: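 Open-label multicenter trial, randomized 1:1:1 and stratified by Binet stage and del(17p)/del(11q) (interphase FISH on marrow aspirates). Rituximab 375 mg/m2 week 1, then 500 mg/m2 weekly weeks 2–8, alone or with oral navitoclax (100 mg daily lead-in week, then 250 mg daily for 12 weeks). Investigator response by updated iwCLL at week 12, then every 12 weeks. ORR (CR+PR) with 95% CI; PFS by Kaplan–Meier.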

[5] = system: patients with CLL, BCL2 protein low or high subgroups; test: Association of baseline BCL2 protein expression; assay type: in vivo, human; settings: arm A (n = 24) / arms B + C pooled (n = 31)
Outline: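 Baseline bone marrow aspirates (optional consent), fresh: intracellular BCL2 staining by flow cytometry at a central lab within 72 h of collection, gated on CD19/CD5-positive CLL cells. Low/high subgroups split at median expression. Rituximab 375 mg/m2 week 1, then 500 mg/m2 weekly weeks 2–8, ± oral navitoclax (100 mg/day lead-in, then 250 mg/day). Odds ratios of objective response by logistic regression.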

[6] = in vivo
[7] = system: BCL2; settings: statement in discussion; cited from earlier work
[8] = system: BCLXL; settings: statement in discussion; cited from earlier work
[9] = ITT population, arm A (n = 40) / arm B (n = 38; navitoclax 12 weeks)
[10] = patients with del(17p), arm A (n = 11) / arm B (n = 12; navitoclax 12 weeks)

With `CC1(C)CCC(c2ccc(Cl)cc2)=C(CN2CCN(c3ccc(C(=O)NS(=O)(=O)c4ccc(N[C@H](CCN5CCOCC5)CSc5ccccc5)c(S(=O)(=O)C(F)(F)F)c4)cc3)CC2)C1` [navitoclax] as the compound, how does the “Discontinuation of navitoclax due to hyperbilirubinemia” value ([1]; human) read?
The value was 1 n.

What about the “Discontinuation of navitoclax due to neutropenia” value ([1]; human) of the same compound?
The value was 1 n.

What about the “Discontinuation of navitoclax due to pain” value ([1]; human) of the same compound?
Its value is 1 n.

What about the “Discontinuation of navitoclax due to reaction to the infusion of rituximab” value ([1]; human) of the same compound?
Its value is 1 n.

What about the “Discontinuation of navitoclax due to serum sickness” value ([1]; human) of the same compound?
Its value is 1 n.

And the “Discontinuation of navitoclax due to thrombocytopenia” value ([1]; human)?
The value was 1 n.

What about the “Patients who discontinued navitoclax due to an AE, total” value ([1]; human) of the same compound?
The value was 12 patients.

What about the “Incidence of SAEs compared to patients treated with rituximab alone” value [1] of the same compound?
Its value is “not increased”.

And the Reports of bleeding [1]?
The Reports of bleeding was “a single AE of self-limited epistaxis”.

What about the “Time of maximum navitoclax concentration (Cmax) after oral administration” value [2] of the same compound?
Its value is “approximately 6 h”.

And the AUC ([2]; 100 mg)?
Its AUC is 10500 ± 4100 ng·h/mL.

What about the Cmax ([2]; 100 mg) of the same compound?
Its Cmax is 2300 ± 900 ng/mL.

What about the Tmax ([2]; 100 mg) of the same compound?
The Tmax was 6 h.

What about the AUC ([2]; 250 mg) of the same compound?
Its AUC is 61200 ± 31200 ng·h/mL.

What about the Cmax ([2]; 250 mg) of the same compound?
The Cmax was 3700 ± 2000 ng/mL.

And the Tmax ([2]; 250 mg)?
The Tmax was 6.1 h.

And the “Overall response rate (ORR)” value [3]?
Its value is 35%.

Which “Best response: Missing” value [4, 9] does the source give for rituximab here?
Its value is 3 (8) n (%).

And the “Complete response (CR)” value [4, 9]?
The value was 0 (0) n (%).

What about the “Partial response (PR)” value [4, 9] of the same compound?
Its value is 14 (35) n (%).

And the Progressive disease [4, 9]?
The Progressive disease was 2 (5) n (%).

And the Stable disease [4, 9]?
The Stable disease was 21 (53) n (%).

And the “Overall response rate (complete [CR] and partial [PR]), investigator-assessed” value ([4]; arm A / arm B (navitoclax daily for 12 weeks))?
Its value is 35%.

What about the “Best response: Missing” value [4, 10] of the same compound?
The value was 0 (0) n (%).

What about the “Complete response (CR)” value [4, 10] of the same compound?
The value was 0 (0) n (%).

What about the “Partial response (PR)” value [4, 10] of the same compound?
Its value is 2 (18) n (%).

And the Progressive disease [4, 10]?
The Progressive disease was 1 (9) n (%).

What about the Stable disease [4, 10] of the same compound?
Its Stable disease is 8 (73) n (%).

What about the Anemia/worsening of anemia [1] of the same compound?
Its Anemia/worsening of anemia is 2 (5) n (%).

And the “Any AEs” value [1]?
The value was 33 (87) n (%).

And the “Any SAEs” value [1]?
Its value is 5 (13) n (%).

And the Asthenia [1]?
The Asthenia was 0 (0) n (%).

And the Chills [1]?
Its Chills is 0 (0) n (%).

And the Diarrhea [1]?
The Diarrhea was 0 (0) n (%).

What about the “GI and abdominal pain” value [1] of the same compound?
Its value is 0 (0) n (%).

And the “Grade 5 AEs” value [1]?
Its value is 3%.

What about the Hyperbilirubinemia [1] of the same compound?
The Hyperbilirubinemia was 0 (0) n (%).

What about the Leukopenia [1] of the same compound?
The Leukopenia was 1 (3) n (%).

What about the Liver enzyme increase [1] of the same compound?
Its Liver enzyme increase is 0 (0) n (%).

And the Neutropenia [1]?
Its Neutropenia is 3 (8) n (%).

And the “Patients who withdrew from study due to AEs” value [1]?
Its value is 0 [0%] n [%].

What about the Respiratory tract infection [1] of the same compound?
The Respiratory tract infection was 3 (8) n (%).

What about the Thrombocytopenia [1] of the same compound?
Its Thrombocytopenia is 0 (0) n (%).

And the “Vascular hypertensive disorders (hypertension)” value [1]?
Its value is 0 (0) n (%).

And the “Best response PR” value [5]?
Its value is 6 (43%) n (%).

What about the “Best response SD or PD” value [5] of the same compound?
Its value is 8 (57%) n (%).

And the “Effect of navitoclax on the PK of rituximab” value [6]?
The value was “does not affect the PK of rituximab”.

What about the “Week 8 rituximab concentration, post-infusion” value [6] of the same compound?
The value was 576 ± 264 (n = 33) μg/mL.

And the “Week 8 rituximab concentration, pre-infusion” value [6]?
The value was 296 ± 175 (n = 33) μg/mL.

Which “Affinity for BCL2” value [7] does the source give for `CC1(C)CCC(CN2CCN(c3ccc(C(=O)NS(=O)(=O)c4ccc(NCC5CCOCC5)c([N+](=O)[O-])c4)c(Oc4cnc5[nH]ccc5c4)c3)CC2)=C(c2ccc(Cl)cc2)C1` [ABT-199] here?
Its value is “very high affinity”.

And the BCLXL inhibition [8]?
Its BCLXL inhibition is “effectively no BCLXL inhibition”.
